Test results taken from ChEMBL document CHEMBL1151210, “Antioxidative constituents from the leaves of Hypericum styphelioides” (J Nat Prod, 2004).

Test: Antioxidant activity assessed as trolox equivalent of free radical scavenging activity by chemiluminescence assay
Format: functional
Summary of the method: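 Measures inhibition of p-iodophenol-enhanced chemiluminescence from a horseradish peroxidase/perborate/luminol system. Signal reagent was made by dissolving tablets (luminol, p-iodophenol enhancer, perborate oxidant) in assay buffer. Trolox served as reference antioxidant, and activity is expressed in Trolox-equivalent mM.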

Point of comparison: `CC(C)=CCC/C(C)=C/Cc1c(O)cc(O)c(C(=O)CC(C)C)c1O`, Activity 0.96 mM. Against it:
- C=C(C)[C@H]1C[C@H](c2c(O)cc3oc4c(O)cccc4c(=O)c3c2O)C(C)(C)C1 — 2-fold higher, 1.94 mM
- O=C(c1ccccc1)c1cc(O)c([C@@H]2O[C@H](CO)[C@@H](O)[C@H](O)[C@H]2O)c(O)c1 — within 1.5-fold, 1.24 mM
- C[C@@H]1O[C@@H](OC[C@H]2O[C@@H](Oc3c(-c4ccc(O)c(O)c4)oc4cc(O)cc(O)c4c3=O)[C@H](O)[C@@H](O)[C@@H]2O)[C@H](O)[C@H](O)[C@H]1O — 2.6-fold higher, 2.54 mM
- O=c1c(O)c(-c2ccc(O)c(O)c2)oc2cc(O)cc(O)c12 — 3.2-fold higher, 3.09 mM
- C=C(C)[C@H]1C[C@H](c2c(O)cc3oc4c(O)c(O)ccc4c(=O)c3c2O)C(C)(C)C1 — 1.9-fold higher, 1.78 mM

Test: Antioxidant activity assessed as trolox equivalent of ABTS radical scavenging activity by spectrophotometry
Format: functional
Summary of the method: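 ABTS radical monocation, preformed, scavenging read spectrophotometrically. Samples were diluted in MeOH to 0.3, 0.5, 1.0, 1.5 and 2.0 mM. 10 µL of sample or Trolox standard was added to 1.0 mL diluted ABTS, with MeOH as control. % inhibition of A734 vs control was taken 1 min after mixing, in triplicate. Value = Trolox concentration matching the inhibition of 1 mM compound.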

Point of comparison: `C[C@@H]1O[C@@H](OC[C@H]2O[C@@H](Oc3c(-c4ccc(O)c(O)c4)oc4cc(O)cc(O)c4c3=O)[C@H](O)[C@@H](O)[C@@H]2O)[C@H](O)[C@H](O)[C@H]1O`, Activity 2.78 mM. Against it:
- C=C(C)[C@H]1C[C@H](c2c(O)cc3oc4c(O)cccc4c(=O)c3c2O)C(C)(C)C1 — within 1.5-fold, 2.92 mM
- O=C(c1ccccc1)c1cc(O)c([C@@H]2O[C@H](CO)[C@@H](O)[C@H](O)[C@H]2O)c(O)c1 — within 1.5-fold, 1.93 mM
- O=c1c(O)c(-c2ccc(O)c(O)c2)oc2cc(O)cc(O)c12 — within 1.5-fold, 3.33 mM
- CC(C)=CCC/C(C)=C/Cc1c(O)cc(O)c(C(=O)CC(C)C)c1O — 2.5-fold lower, 1.1 mM
- C=C(C)[C@H]1C[C@H](c2c(O)cc3oc4c(O)c(O)ccc4c(=O)c3c2O)C(C)(C)C1 — within 1.5-fold, 2.75 mM
